Assay results taken from ChEMBL document CHEMBL4043302, “Lead Diversification at the Nanomole Scale Using Liver Microsomes and Quantitative Nuclear Magnetic Resonance Spectroscopy: Application to Phosphodiesterase 2 Inhibitors” (J Med Chem, 2018).

Assays:
[1] = Intrinsic clearance in human hepatocytes assessed per million cells at 1 uM after 0.5 to 4 hrs by HPLC-HRMS method; type: ADME, cell-based, Hepatocyte; settings: human hepatocytes, read-out: CLH
Method in brief: (§1)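 Compound at 1 µM was dried from d6-DMSO and redissolved in Williams E medium. Pooled human hepatocytes were added at 680000 cells/mL. Samples were quenched in water/CH3CN (2:1) with 2% formic acid and clozapine as internal standard, then analysed by HPLC-HRMS in positive-ion full scan. k came from the slope of ln peak-area ratio versus time; CLint = k / cell concentration. Non-specific binding was not measured.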

[2] = Apparent permeability across RRCK cells after 1.5 hrs; type: ADME, cell-based, Canis lupus familiaris, MDCKII-LE; settings: dog, MDCK
[3] = Drug metabolism in cynomolgus monkey liver microsomes assessed as 5-(Difluoromethyl)-7-(3-(hydroxymethyl)-1-methyl-5-(4-(trifluoromethyl)phenyl)-1H-pyrazol-4-yl)-2-methylimidazo[5,1-f ]-[1,2,4]triazin-4(3H)-one formation at 20 uM after 1.5 hrs by UHPLC-UV-HRMS method; type: ADME, Macaca fascicularis, microsome
Method in brief: (§2)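 Preparative incubation: substrate 20 µM with liver microsomes (2 mg/mL) of the listed species in 0.1 M potassium phosphate, pH 7.5, with MgCl2 3.3 mM and NADPH 1.3 mM. Run at 37°C in a shaking water bath and stopped with an equal volume of CH3CN. Products were fractionated by HPLC and quantified by qNMR in d6-DMSO.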

[4] = Drug metabolism in cynomolgus monkey liver microsomes assessed as 5-(Difluoromethyl)-2-methyl-7-(3-methyl-5-(4-(trifluoromethyl)-phenyl)-1H-pyrazol-4-yl)imidazo[5,1-f ][1,2,4]triazin-4(3H)-one at 20 uM after 1.5 hrs by UHPLC-UV-HRMS method; type: ADME, Macaca fascicularis, microsome; method in brief: as §2
[5] = Drug metabolism in hamster liver microsomes assessed as 5-(Hydroxymethyl)-2-methyl-7-(3-methyl-5-(4-(trifluoromethyl)-phenyl)-1H-pyrazol-4-yl)imidazo[5,1-f ][1,2,4]triazin-4(3H)-one formation at 20 uM after 1 hr by UHPLC-UV-HRMS method; type: ADME, microsome; settings: cricetinae; method in brief: as §2
[6] = Drug metabolism in hamster liver microsomes assessed as 7-(3-(Hydroxymethyl)-5-(4-(trifluoromethyl)phenyl)-1H-pyrazol-4-yl)-5-(methoxymethyl)-2-methylimidazo[5,1-f ][1,2,4]triazin-4(3H)-one formation at 20 uM after 1 hr by UHPLC-UV-HRMS method; type: ADME, microsome; settings: cricetinae; method in brief: as §2
[7] = Drug metabolism in hamster liver microsomes assessed as 5-(Methoxymethyl)-2-methyl-7-(3-methyl-5-(4-(trifluoromethyl)-phenyl)-1H-pyrazol-4-yl)imidazo[5,1-f ][1,2,4]triazin-4(3H)-one formation at 20 uM after 1 hr by UHPLC-UV-HRMS method; type: ADME, microsome; settings: cricetinae; method in brief: as §2
[8] = Drug metabolism in hamster liver microsomes assessed as 7-(1,3-Dimethyl-5-(4-(trifluoromethyl)phenyl)-1H-pyrazol-4-yl)-5-(methoxymethyl)-2-methyl-4-oxo-3,4-dihydroimidazo[5,1-f ][1,2,4]-triazine 1-oxide formation at 20 uM after 1 hr by UHPLC-UV-HRMS method; type: ADME, microsome; settings: cricetinae; method in brief: as §2
[9] = Metabolic stability in human hepatocytes at 1 uM after 0.5 to 4 hrs by HPLC-HRMS method; type: ADME, cell-based, Hepatocyte; method in brief: as §1
[10] = Drug metabolism in hamster liver microsomes assessed as 7-(5-(6-Hydroxypyridin-3-yl)-3-methyl-1H-pyrazol-4-yl)-2,5-dimethylimidazo[5,1-f ][1,2,4]triazin-4(3H)-one formation at 20 uM after 1.5 hrs by UHPLC-UV-HRMS method; type: ADME, microsome; settings: cricetinae; method in brief: as §2
[11] = Drug metabolism in hamster liver microsomes assessed as 5-(Hydroxymethyl)-7-(5-(6-methoxypyridin-3-yl)-3-methyl-1Hpyrazol-4-yl)-2-methylimidazo[5,1-f ][1,2,4]triazin-4(3H)-one formation at 20 uM after 1.5 hrs by UHPLC-UV-HRMS method; type: ADME, microsome; settings: cricetinae; method in brief: as §2
[12] = Drug metabolism in hamster liver microsomes assessed as 7-(5-(6-Methoxypyridin-3-yl)-3-methyl-1H-pyrazol-4-yl)-2,5-dimethylimidazo[5,1-f ][1,2,4]triazin-4(3H)-one formation at 20 uM after 1.5 hrs by UHPLC-UV-HRMS method; type: ADME, microsome; settings: cricetinae; method in brief: as §2
[13] = Drug metabolism in hamster liver microsomes assessed as 5-(Hydroxymethyl)-7-(5-(6-methoxypyridin-3-yl)-1,3-dimethyl-1H-pyrazol-4-yl)-2-methylimidazo[5,1-f ][1,2,4]triazin-4(3H)-one formation at 20 uM after 1.5 hrs by UHPLC-UV-HRMS method; type: ADME, microsome; settings: cricetinae; method in brief: as §2
[14] = target: cGMP-dependent 3',5'-cyclic phosphodiesterase (Homo sapiens, UniProt O00408); assay: Inhibition of human PDE2A1 using 3',5'-[3H]cGMP as substrate after 30 mins by scintillation proximity assay
Chain of cGMP-dependent 3',5'-cyclic phosphodiesterase (O00408 whole entry): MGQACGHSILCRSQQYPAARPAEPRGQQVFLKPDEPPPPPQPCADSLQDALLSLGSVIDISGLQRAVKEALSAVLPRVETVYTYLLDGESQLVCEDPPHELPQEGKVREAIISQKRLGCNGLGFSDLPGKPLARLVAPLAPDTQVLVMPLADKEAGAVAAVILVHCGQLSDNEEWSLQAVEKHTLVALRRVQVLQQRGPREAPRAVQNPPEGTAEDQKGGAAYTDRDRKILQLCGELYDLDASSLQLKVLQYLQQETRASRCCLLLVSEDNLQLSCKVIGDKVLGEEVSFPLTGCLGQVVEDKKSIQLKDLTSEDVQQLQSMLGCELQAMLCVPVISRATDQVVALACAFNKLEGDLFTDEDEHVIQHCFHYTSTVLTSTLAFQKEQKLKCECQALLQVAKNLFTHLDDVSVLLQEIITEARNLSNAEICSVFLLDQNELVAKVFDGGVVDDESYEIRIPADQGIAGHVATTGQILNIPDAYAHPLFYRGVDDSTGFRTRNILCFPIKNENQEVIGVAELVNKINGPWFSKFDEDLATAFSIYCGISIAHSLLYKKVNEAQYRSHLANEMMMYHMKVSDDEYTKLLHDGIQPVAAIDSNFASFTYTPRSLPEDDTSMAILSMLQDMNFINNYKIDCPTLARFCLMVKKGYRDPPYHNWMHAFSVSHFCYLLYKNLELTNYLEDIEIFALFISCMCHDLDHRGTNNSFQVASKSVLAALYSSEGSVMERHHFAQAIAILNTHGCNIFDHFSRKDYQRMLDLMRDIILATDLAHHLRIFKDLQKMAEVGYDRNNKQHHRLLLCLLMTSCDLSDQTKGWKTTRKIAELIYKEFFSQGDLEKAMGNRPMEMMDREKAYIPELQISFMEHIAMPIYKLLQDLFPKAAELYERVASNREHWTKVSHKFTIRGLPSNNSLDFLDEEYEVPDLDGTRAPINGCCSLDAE

Liver [15] = assay: Drug level in human liver microsomes treated with 5-(5-(Cyclopentylmethyl)-4,5,6,7-tetrahydropyrazolo[1,5-a]-pyrazin-3-yl)-7-methylimidazo[5,1-f ][1,2,4]triazin-4(3H)-one at 20 uM after 1.5 hrs by UHPLC-UV-HRMS method; type: ADME, microsome; method in brief: as §2
Liver [16] = assay: Drug metabolism in mouse liver microsomes assessed as 7-(5-(4-Chlorophenyl)-1,3-dimethyl-1H-pyrazol-4-yl)-5-(hydroxymethyl)-2-methylimidazo[5,1-f ][1,2,4]triazin-4(3H)-one formation at 20 uM after 1.5 hrs by UHPLC-UV-HRMS method; type: ADME, microsome; method in brief: as §2
Liver [17] = assay: Drug metabolism in mouse liver microsomes assessed as 7-(5-(4-Chlorophenyl)-3-(hydroxymethyl)-1-methyl-1H-pyrazol-4-yl)-2,5-dimethylimidazo[5,1-f ][1,2,4]triazin-4(3H)-one formation at 20 uM after 1.5 hrs by UHPLC-UV-HRMS method; type: ADME, microsome; method in brief: as §2
[18] = Drug metabolism in rabbit liver microsomes assessed as 5-(Hydroxymethyl)-7-(5-(3-(hydroxymethyl)-4-(trifluoromethyl)phenyl)-1,3-dimethyl-1H-pyrazol-4-yl)-2-methylimidazo[5,1-f ][1,2,4]triazin-4(3H)-one formation at 20 uM after 1 hr by UHPLC-UV-HRMS method; type: ADME, Oryctolagus cuniculus, microsome; method in brief: as §2
[19] = Drug metabolism in rabbit liver microsomes assessed as 7-(3-(Hydroxymethyl)-5-(3-(hydroxymethyl)-4-(trifluoromethyl)-phenyl)-1-methyl-1H-pyrazol-4-yl)-2,5-dimethylimidazo[5,1-f ]-[1,2,4]triazin-4(3H)-one formation at 20 uM after 1 hr by UHPLC-UV-HRMS method; type: ADME, Oryctolagus cuniculus, microsome; method in brief: as §2
[20] = Drug metabolism in rabbit liver microsomes assessed as 7-(5-(3-(Hydroxymethyl)-4-(trifluoromethyl)phenyl)-1,3-dimethyl-1H-pyrazol-4-yl)-2,5-dimethylimidazo[5,1-f ][1,2,4]triazin-4(3H)-one formation at 20 uM after 1 hr by UHPLC-UV-HRMS method; type: ADME, Oryctolagus cuniculus, microsome; method in brief: as §2
[21] = Drug metabolism in rabbit liver microsomes assessed as 5-(Hydroxymethyl)-7-(3-(hydroxymethyl)-1-methyl-5-(3-methyl-4-(trifluoromethyl)phenyl)-1H-pyrazol-4-yl)-2-methylimidazo[5,1-f ][1,2,4]triazin-4(3H)-one formation at 20 uM after 1 hr by UHPLC-UV-HRMS method; type: ADME, Oryctolagus cuniculus, microsome; method in brief: as §2
[22] = Drug metabolism in rabbit liver microsomes assessed as 7-(1,3-Dimethyl-5-(3-methyl-4-(trifluoromethyl)phenyl)-1H-pyrazol-4-yl)-5-(hydroxymethyl)-2-methylimidazo[5,1-f ][1,2,4]triazin-4(3H)-one formation at 20 uM after 1 hr by UHPLC-UV-HRMS method; type: ADME, Oryctolagus cuniculus, microsome; method in brief: as §2
[23] = Drug metabolism in rabbit liver microsomes assessed as 4-(2,5-Dimethyl-4-oxo-3,4-dihydroimidazo[5,1-f ][1,2,4]triazin-7-yl)-1-methyl-5-(3-methyl-4-(trifluoromethyl)phenyl)-1H-pyrazole-3-carboxylic acid formation at 20 uM after 1 hr by UHPLC-UV-HRMS method; type: ADME, Oryctolagus cuniculus, microsome; method in brief: as §2
[24] = Drug metabolism in cynomolgus monkey liver microsomes assessed as 5-(Hydroxymethyl)-7-(3-(hydroxymethyl)-1-methyl-5-(5-(trifluoromethyl)pyridin-2-yl)-1H-pyrazol-4-yl)-2-methylimidazo-[5,1-f ][1,2,4]triazin-4(3H)-one formation at 20 uM after 1.2 hrs by UHPLC-UV-HRMS method; type: ADME, Macaca fascicularis, microsome; method in brief: as §2
[25] = Drug metabolism in cynomolgus monkey liver microsomes assessed as 7-(1,3-Dimethyl-5-(5-(trifluoromethyl)pyridin-2-yl)-1H-pyrazol-4-yl)-5-(hydroxymethyl)-2-methylimidazo[5,1-f ][1,2,4]triazin-4(3H)-one formation at 20 uM after 1.2 hrs by UHPLC-UV-HRMS method; type: ADME, Macaca fascicularis, microsome; method in brief: as §2
[26] = Drug metabolism in cynomolgus monkey liver microsomes assessed as 7-(3-(Hydroxymethyl)-1-methyl-5-(5-(trifluoromethyl)pyridin-2-yl)-1H-pyrazol-4-yl)-2,5-dimethylimidazo[5,1-f ][1,2,4]triazin-4(3H)-one formation at 20 uM after 1.2 hrs by UHPLC-UV-HRMS method; type: ADME, Macaca fascicularis, microsome; method in brief: as §2
[27] = Drug metabolism in cynomolgus monkey liver microsomes assessed as 4-(2,5-Dimethyl-4-oxo-3,4-dihydroimidazo[5,1-f ][1,2,4]triazin-7-yl)-1-methyl-5-(5-(trifluoromethyl)pyridin-2-yl)-1H-pyrazole-3-carbaldehyde formation at 20 uM after 1.2 hrs by UHPLC-UV-HRMS method; type: ADME, Macaca fascicularis, microsome; method in brief: as §2
Liver [28] = assay: Drug metabolism in human liver microsomes assessed as 5-(5-((2-Hydroxycyclopentyl)methyl)-4,5,6,7-tetrahydropyrazolo-[1,5-a]pyrazin-3-yl)-7-methylimidazo[5,1-f][1,2,4]triazin-4(3H)-one diastereomer 1 formation at 20 uM after 1.5 hrs by UHPLC-UV-HRMS method; type: ADME, microsome; method in brief: as §2
Liver [29] = assay: Drug metabolism in human liver microsomes assessed as 5-(5-((2-Hydroxycyclopentyl)methyl)-4,5,6,7-tetrahydropyrazolo-[1,5-a]pyrazin-3-yl)-7-methylimidazo[5,1-f][1,2,4]triazin-4(3H)-one diastereomer 2 formation at 20 uM after 1.5 hrs by UHPLC-UV-HRMS method; type: ADME, microsome; method in brief: as §2

Compound: Cc1nn2c(-c3c(C)nn(C)c3-c3ccc(C(F)(F)F)cc3)nc(C(F)F)c2c(=O)[nH]1
- hepatocyte CLint at 1 µM [1]: 5.3 µL/min/1e6 cells
- Papp at 1.5 h [2]: 23 ×10⁻⁶ cm/s
- Drug metabolism [3]: Metabolite_Detected
- Drug metabolism [4]: Metabolite_Detected

Compound: COCc1nc(-c2c(C)nn(C)c2-c2ccc(C(F)(F)F)cc2)n2nc(C)[nH]c(=O)c12
- hepatocyte CLint at 1 µM [1]: 4.7 µL/min/1e6 cells
- Papp at 1.5 h [2]: 13 ×10⁻⁶ cm/s
- Drug metabolism [5]: Metabolite_Detected
- Drug metabolism [6]: Metabolite_Detected
- Drug metabolism [7]: Metabolite_Detected
- Drug metabolism [8]: Metabolite_Detected

Compound: COc1ccc(-c2c(-c3nc(C)c4c(=O)[nH]c(C)nn34)c(C)nn2C)cn1
- Stability [9]: Stable
- Drug metabolism [10]: Metabolite_Detected
- Drug metabolism [11]: Metabolite_Detected
- Drug metabolism [12]: Metabolite_Detected
- Drug metabolism [13]: Metabolite_Detected

Compound: Cc1nc(-c2cnn3c2CN(CC2CCCC2O)CC3)c2c(=O)[nH]cnn12 (single isomer, unassigned; diastereomer 1)
- IC50 [14]: > 2000 nM
- hepatocyte CLint at 1 µM [1]: 5.4 µL/min/1e6 cells
- Papp at 1.5 h [2]: 1.8 ×10⁻⁶ cm/s
- Drug metabolism (Liver [15]): Metabolite_Detected

Compound: Cc1nn2c(-c3c(C)nn(C)c3-c3ccc(Cl)cc3)nc(C)c2c(=O)[nH]1
- hepatocyte CLint at 1 µM [1]: 32 µL/min/1e6 cells
- Drug metabolism (Liver [16]): Metabolite_Detected
- Drug metabolism (Liver [17]): Metabolite_Detected

Compound: Cc1nn2c(-c3c(C)nn(C)c3-c3ccc(C(F)(F)F)c(C)c3)nc(C)c2c(=O)[nH]1
- Drug metabolism [18]: Metabolite_Detected
- Drug metabolism [19]: Metabolite_Detected
- Drug metabolism [20]: Metabolite_Detected
- Drug metabolism [21]: Metabolite_Detected
- Drug metabolism [22]: Metabolite_Detected
- Drug metabolism [23]: Metabolite_Detected
- hepatocyte CLint at 1 µM [1]: 19 µL/min/1e6 cells
- Papp at 1.5 h [2]: 28 ×10⁻⁶ cm/s

Compound: Cc1nn2c(-c3c(C)nn(C)c3-c3ccc(C(F)(F)F)cn3)nc(C)c2c(=O)[nH]1
- Papp at 1.5 h [2]: 16 ×10⁻⁶ cm/s
- Stability [9]: Stable
- Drug metabolism [24]: Metabolite_Detected
- Drug metabolism [25]: Metabolite_Detected
- Drug metabolism [26]: Metabolite_Detected
- Drug metabolism [27]: Metabolite_Detected

Compound: Cc1nc(-c2cnn3c2CN(CC2CCCC2)CC3)c2c(=O)[nH]cnn12
- hepatocyte CLint at 1 µM [1]: 16 µL/min/1e6 cells
- Papp at 1.5 h [2]: 24 ×10⁻⁶ cm/s
- Drug metabolism (Liver [28]): Metabolite_Detected
- Drug metabolism (Liver [29]): Metabolite_Detected
